Measured values collected from several papers.
Compare with care: the assays were run in different laboratories.
Target: Lymphokine-activated killer T-cell-originated protein kinase (PBK, Homo sapiens, UniProt Q96KB5)
Sequence (Q96KB5 1-322, as in one of the studies): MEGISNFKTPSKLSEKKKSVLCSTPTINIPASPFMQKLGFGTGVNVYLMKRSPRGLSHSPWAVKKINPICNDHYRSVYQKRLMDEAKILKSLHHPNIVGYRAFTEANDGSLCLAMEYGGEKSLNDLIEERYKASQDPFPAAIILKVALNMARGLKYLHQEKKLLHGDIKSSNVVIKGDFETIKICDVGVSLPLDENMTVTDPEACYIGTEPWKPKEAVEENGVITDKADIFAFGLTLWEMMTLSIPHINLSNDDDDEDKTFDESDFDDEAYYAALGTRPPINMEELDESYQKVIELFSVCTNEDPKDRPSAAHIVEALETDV

Compound	assay	conditions	measurement	result
CC/C(=N\NC(=O)NCc1cccc(O)c1)c1ccc(O)c(C)c1O	enzyme activity, inhibitor	0.1 µM	inhibition	-7.3%
O=C1Nc2ccc(Cl)cc2C1=Cc1cc(Cl)c(O)c(Cl)c1	cell-free assay	0.5 µM	remaining signal	86.1%
CC(C)(C)c1nc(-c2cccc(NS(=O)(=O)c3c(F)cccc3F)c2F)c(-c2ccnc(N)n2)s1	enzyme activity, inhibitor, radiometric	1 µM	remaining activity	99%
Cc1sc(C(=O)NC2COC2)cc1-n1cc(NC(=O)Nc2c(F)cccc2Cl)cn1	enzyme activity, inhibitor	10 µM	remaining activity	88.5%
N#CCCc1ccc2c(c1)-c1[nH]c3ccc([N+](=O)[O-])cc3c1CC(=O)N2	cell-free assay	0.5 µM	remaining signal	95.4%
Cn1c2c(c3ccccc31)C(C#N)C(C)(C)NC2=O (centres unmarked)	thermal stability, DSF	10 µM	ΔTm	-0.8 °C
CC(C)(O)[C@H]1CC[C@H](Nc2ccc3ncc(-c4cccc(C(F)(F)F)c4)n3n2)CC1	enzyme activity, inhibitor	1 µM	remaining activity	87.2%
CCN1CCC2(CC1)NC(=O)c1c(c3ccc(Cl)c(Cl)c3n1C)C2C#N (racemic)	thermal stability, DSF	10 µM	ΔTm	-0.3 °C
O=C(Nc1cnn(-c2csc(C(=O)NC3COC3)c2)c1)Nc1c(F)cccc1Cl	enzyme activity, inhibitor	5 µM	remaining activity	98.2%
Cn1c2c(Cl)c(Cl)ccc2c2cc(N)[nH]c(=O)c21	thermal stability, DSF	10 µM	ΔTm	0.6 °C
CC(C)(C)c1nc2c(s1)c1nc(N)ncc1c1ccc(NS(=O)(=O)c3c(F)cccc3F)c(F)c12	enzyme activity, inhibitor, radiometric	1 µM	remaining activity	92%
